The subject of test [1] is Aspergillus fumigatus. In words: Antifungal activity against Aspergillus fumigatus Af293 after 48 hrs by EUCAST-based microdilution assay. In kind it is functional, organism-based. To be noted: Af293, 48 h. The gist of the method:
(§1)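 Af293 conidia at 10^5/mL in RPMI (8.4 g/L RPMI1640, 34.5 g/L MOPS, 20 g/L dextrose, pH 7) per EUCAST broth microdilution; 2-fold serial dilutions from 10 μg/mL; 35 °C, 48 h; OD600 read. % growth versus no-inhibitor wells after medium-only background subtraction; IC50 derived from growth curves.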

The test system of test [2] is Candida albicans. The test can be described thus: Antifungal activity against Candida albicans SC5314 after 24 hrs by XTT assay. Type of test: functional, organism-based. The note with it: SC5314, 24 h. The gist of the method: (§2)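 SC5314 grown in YPD at 30 °C for 16 h, washed twice and resuspended in PBS. Seeded at 1.25 × 10^5 cells per well in 100% FBS with 2-fold dilutions from 10 μg/mL; 37 °C, 24 h. XTT (500 μg/mL in PBS, menadione final 10 μM) added, 2 h at 37 °C in the dark; OD490 read; IC50.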

A short description of test [3]: Immunosuppressive activity against […] mouse CD4-positive T cell cells assessed as inhibition of CD3/CD28-induced cell proliferation after 72 hrs by FACS analysis. The gist of the method:
(§3)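 Spleen cells from 6–8-week B6J mice, red cells lysed; CD4+ T cells labelled with CellTrace Violet at isolation. Stimulated with anti-CD3/CD28 beads with compound for 72 h; stained for CD4 and CD44 plus near-IR live/dead dye; proliferation read by flow cytometry; IC50 from curves.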

The subject of test [4] is Cryptococcus neoformans. The test can be described thus: Antifungal activity against Cryptococcus neoformans H99 after 48 hrs by EUCAST-based microdilution assay. In kind it is functional, organism-based. To be noted: var grubii H99 . The gist of the method: (§4)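 H99 grown in YPD at 30 °C for 20 h, then seeded at OD600 0.01 in RPMI-MOPS-dextrose pH 7 (EUCAST microdilution). Analogues added as 2-fold dilutions from 10 μg/mL; 37 °C, 48 h; OD600 read. Growth expressed relative to no-inhibitor wells after background subtraction; IC50 calculated.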

For test [5], the system named is Cryptococcus neoformans. In words: Antifungal activity against Cryptococcus neoformans harboring frr1 deletion mutant at 30 ug/ml. In kind it is functional, organism-based.
Test [6] concerns Cryptococcus neoformans. The test can be described thus: Synergistic antifungal activity against Cryptococcus neoformans H99 in presence of 1.25 ug/ml fluconazole after 48 hrs by checker board assay. Type of test: functional, organism-based. To be noted: var grubii H99 .
Test [7] deals with Cryptococcus neoformans. The test can be described thus: Synergistic antifungal activity against Cryptococcus neoformans H99 assessed as FIC index in presence of fluconazole after 48 hrs by checker board assay. Type of test: functional, var grubii H99. The procedure, abridged: (§5)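 Checkerboard with fluconazole: H99 grown overnight in YPD at 30 °C, seeded at OD600 0.01 in RPMI 1640 per EUCAST. Test agent 2-fold serially diluted. FIC index calculated per strain; ≤0.5 synergy, >0.5–1.0 additive, >1.0–2.0 no interaction, >2.0 antagonism.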

Test [8] concerns Cryptococcus neoformans. The test can be described thus: Antifungal activity against Cryptococcus neoformans H99. Type of test: functional, organism-based. To be noted: var grubii H99. The gist of the method:
as §4

For test [9], the system named is Aspergillus fumigatus. In words: Antifungal activity against Aspergillus fumigatus Af293. Type of test: functional, organism-based. The gist of the method: as §1
Test [10] can be described thus: Immunosuppressive activity against […] mouse CD4-positive T cells assessed as inhibition of CD3/CD28-induced cell proliferation. The gist of the method:
as §3

In test [11] the test system is Candida albicans. In words: Antifungal activity against Candida albicans SC5314. Type of test: functional, organism-based. The procedure, abridged:
as §2

Test [12] relates to Cryptococcus neoformans. In words: Synergistic antifungal activity against Cryptococcus neoformans H99 assessed as FIC index in presence of fluconazole. In kind it is functional, var grubii H99. The procedure, abridged:
as §5

Test [13] has as its system Cryptococcus neoformans. The test can be described thus: Synergistic antifungal activity against Cryptococcus neoformans H99 in presence of 2.5 ug/ml fluconazole after 48 hrs by checker board assay. The note with it: var grubii H99 . In kind it is functional, organism-based.

From ChEMBL document CHEMBL4373698, “Biosynthesis of Nonimmunosuppressive FK506 Analogues with Antifungal Activity” (J Nat Prod, 2019) come the findings set out here.

Converted amounts (≈) assume the structure as drawn. The source made the active and inactive calls. No cut-off for these calls is given here.

The term IC50 denotes the concentration that gives 50% inhibition. For the compound `CO[C@H]1C[C@@H](C)C/C(C)=C/[C@@H](C)C(=O)C[C@H](O)[C@@H](C)[C@@H](/C(C)=C/[C@@H]2CC[C@@H](O)[C@H](O)C2)OC(=O)[C@@H]2CCCCN2C(=O)C[C@]2(O)O[C@H]1[C@@H](OC)C[C@H]2C`, the IC50 is over 50 µg/mL in test [1], 837 µg/mL (≈ 1120 µM) in test [2], 3.38 µg/mL (≈ 4.5 µM) in test [3] and 54.5 µg/mL (≈ 72.7 µM) in [4].
Take `CC[C@@H]1/C=C(\C)C[C@H](C)C[C@H](OC)[C@H]2O[C@@](O)(C(=O)C(=O)N3CCCC[C@H]3C(=O)O[C@H](/C(C)=C/[C@@H]3CC[C@@H](O)[C@H](O)C3)[C@H](C)[C@@H](O)CC1=O)[C@H](C)C[C@@H]2OC`: the IC50 in test [1] stood at 12.2 µg/mL (≈ 15.7 µM); in test [2], 0.079 µg/mL (≈ 0.102 µM); in test [3] it was 0.00327 µg/mL (≈ 0.00421 µM); in [4], 0.027 µg/mL (≈ 0.0347 µM).
Consider `CO[C@H]1C[C@@H](C)C/C(C)=C/[C@@H](C)C(=O)C[C@H](O)[C@@H](C)[C@@H](/C(C)=C/[C@@H]2CC[C@@H](O)[C@H](OC)C2)OC(=O)[C@@H]2CCCCN2C(=O)C[C@]2(O)O[C@H]1[C@@H](OC)C[C@H]2C`, for which the result in [5] was inactive. Besides, the IC50 in test [6] was found to be 0.125 µg/mL; in test [1] it was 230 µg/mL (≈ 302 µM); in [2], 6.07 µg/mL (≈ 7.95 µM); in [3], 1.98 µg/mL (≈ 2.6 µM); in test [4], 2.47 µg/mL (≈ 3.23 µM). Besides, in test [7], the “fractional inhibitory concentration index (FICI)” value stood at 0.5.
Take `CCC[C@@H]1/C=C(\C)C[C@H](C)C[C@H](OC)[C@H]2O[C@@](O)(CC(=O)N3CCCC[C@H]3C(=O)O[C@H](/C(C)=C/[C@@H]3CC[C@@H](O)[C@H](OC)C3)[C@H](C)[C@@H](O)CC1=O)[C@H](C)C[C@@H]2OC`: the IC50 in test [1] amounted to 14.1 µg/mL (≈ 17.8 µM); in test [2], 0.817 µg/mL (≈ 1.03 µM); in [3], 0.0255 µg/mL (≈ 0.0323 µM); in test [4], 0.151 µg/mL (≈ 0.191 µM).
On the same counts, the results for `CCC[C@@H]1/C=C(\C)C[C@H](C)C[C@H](OC)[C@H]2O[C@@](O)(CC(=O)N3CCCC[C@H]3C(=O)O[C@H](/C(C)=C/[C@@H]3CC[C@@H](O)[C@H](O)C3)[C@H](C)[C@@H](O)CC1=O)[C@H](C)C[C@@H]2OC` are over 50 µg/mL, 4.26 µg/mL (≈ 5.48 µM), 0.0459 µg/mL (≈ 0.059 µM) and 8.85 µg/mL (≈ 11.4 µM).
With `C=CC[C@@H]1/C=C(\C)C[C@H](C)C[C@H](OC)[C@H]2O[C@@](O)(C(=O)C(=O)N3CCCC[C@H]3C(=O)O[C@H](/C(C)=C/[C@@H]3CC[C@@H](O)[C@H](O)C3)[C@H](C)[C@@H](O)CC1=O)[C@H](C)C[C@@H]2OC`, the IC50 came to 0.005 µg/mL (≈ 0.00633 µM) in test [8], 0.165 µg/mL (≈ 0.209 µM) in test [9], 0.246 ng/mL (≈ 0.000311 µM) in test [10] and 0.106 µg/mL (≈ 0.134 µM) in test [11].
In the case of `C=CC[C@@H]1/C=C(\C)C[C@H](C)C[C@H](OC)[C@H]2O[C@@](O)(C(=O)C(=O)N3CCCC[C@H]3C(=O)O[C@H](/C(C)=C/[C@@H]3CC[C@@H](O)[C@H](OC)C3)[C@H](C)[C@@H](O)CC1=O)[C@H](C)C[C@@H]2OC` [TACROLIMUS ANHYDROUS], the IC50 in [8] worked out at 0.001 µg/mL (≈ 0.00124 µM); in [9], 0.015 µg/mL (≈ 0.0187 µM); in [10], 0.027 ng/mL (≈ 3.36e-05 µM); in test [11] it was 0.005 µg/mL (≈ 0.00622 µM). For the same compound, in test [12], the “fractional inhibitory concentration index (FICI)” value is reported as 0.38.
Regarding `C=CC[C@@H]1/C=C(\C)C[C@H](C)C[C@H](OC)[C@H]2O[C@@](O)(CC(=O)N3CCC[C@H]3C(=O)O[C@H](/C(C)=C/[C@@H]3CC[C@@H](O)[C@H](O)C3)[C@H](C)[C@@H](O)CC1=O)[C@H](C)C[C@@H]2OC`, the IC50 in test [1] is over 50 µg/mL; in [2], 3440 µg/mL (≈ 4520 µM); in [3] it was 0.886 µg/mL (≈ 1.16 µM); in test [4], 221 µg/mL (≈ 290 µM).
Turning to `C=CC[C@@H]1/C=C(\C)C[C@H](C)C[C@H](OC)[C@H]2O[C@@](O)(CC(=O)N3CCCC[C@H]3C(=O)O[C@H](/C(C)=C/[C@@H]3CC[C@@H](O)[C@H](OC)C3)[C@H](C)[C@@H](O)CC1=O)[C@H](C)C[C@@H]2OC`, the IC50 in [8] was 0.036 µg/mL (≈ 0.0456 µM); in [9], 24.2 µg/mL (≈ 30.6 µM); in test [10], 0.513 ng/mL (≈ 0.000649 µM); in test [11], 0.963 µg/mL (≈ 1.22 µM).
For `CCC[C@@H]1/C=C(\C)C[C@H](C)C[C@H](OC)[C@H]2O[C@@](O)(C(=O)C(=O)N3CCCC[C@H]3C(=O)O[C@H](/C(C)=C/[C@@H]3CC[C@@H](O)[C@H](O)C3)[C@H](C)[C@@H](O)CC1=O)[C@H](C)C[C@@H]2OC`, the IC50 worked out at 0.415 µg/mL (≈ 0.524 µM) in test [1], 0.059 µg/mL (≈ 0.0745 µM) in [2], 0.00172 µg/mL (≈ 0.00218 µM) in test [3] and 0.033 µg/mL (≈ 0.0417 µM) in test [4].
For `C=CC[C@@H]1/C=C(\C)C[C@H](C)C[C@H](OC)[C@H]2O[C@@](O)(CC(=O)N3CCCC[C@H]3C(=O)O[C@H](/C(C)=C/[C@@H]3CC[C@@H](O)[C@H](O)C3)[C@H](C)[C@@H](O)CC1=O)[C@H](C)C[C@@H]2OC`, the IC50 in test [8] stood at 0.154 µg/mL (≈ 0.198 µM); in test [9], 29.8 µg/mL (≈ 38.4 µM); in test [10] it was 15.1 ng/mL (≈ 0.0194 µM); in [11] it was 2.8 µg/mL (≈ 3.6 µM).
In the case of `CC[C@@H]1/C=C(\C)C[C@H](C)C[C@H](OC)[C@H]2O[C@@](O)(CC(=O)N3CCCC[C@H]3C(=O)O[C@H](/C(C)=C/[C@@H]3CC[C@@H](O)[C@H](O)C3)[C@H](C)[C@@H](O)CC1=O)[C@H](C)C[C@@H]2OC`, the result in [5] was inactive. Besides, the IC50 in [6] worked out at 0.0625 µg/mL; in [1], 307 µg/mL (≈ 402 µM); in test [2] it was 2.85 µg/mL (≈ 3.73 µM); in test [3], 0.258 µg/mL (≈ 0.338 µM); in [4], 3.3 µg/mL (≈ 4.32 µM). For the same compound, in test [7], the “fractional inhibitory concentration index (FICI)” value was determined as 0.19.
On to `CC[C@@H]1/C=C(\C)C[C@H](C)C[C@H](OC)[C@H]2O[C@@](O)(C(=O)C(=O)N3CCCC[C@H]3C(=O)O[C@H](/C(C)=C/[C@@H]3CC[C@@H](O)[C@H](OC)C3)[C@H](C)[C@@H](O)CC1=O)[C@H](C)C[C@@H]2OC` [ASCOMYCIN], for which, in [7], the “fractional inhibitory concentration index (FICI)” value is on record as 0.5.
Regarding `CC[C@@H]1/C=C(\C)C[C@H](C)C[C@H](OC)[C@H]2O[C@@](O)(CC(=O)N3CCCC[C@H]3C(=O)O[C@H](/C(C)=C/[C@@H]3CC[C@@H](O)[C@H](OC)C3)[C@H](C)[C@@H](O)CC1=O)[C@H](C)C[C@@H]2OC`, the result in [5] was inactive. Also, the “fractional inhibitory concentration index (FICI)” value in test [7] is given as 0.19. In addition, the IC50 in test [1] was 7.82 µg/mL (≈ 10.1 µM); in test [2], 0.662 µg/mL (≈ 0.851 µM); in [3], 0.025 µg/mL (≈ 0.0321 µM); in [13], 0.031 µg/mL; in [4], 0.355 µg/mL (≈ 0.456 µM).
